Laboratory results as given in ChEMBL document CHEMBL1125014, “Synthesis and structure-activity relationships of new 9-N-alkyl derivatives of 9(S)-erythromycylamine” (1990).

Key:
Mus musculus = experiment: Plasma concentration of compound in mice by oral administration, 20 mg/kg at 4 hr; format: functional, organism-based; set-up: dose 20 mg/kg
Procedure, shortened: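 Peripheral plasma antibiotic levels in mice after a 20 mg/kg oral dose, sampled at timed points after administration. Levels were measured by microbiological agar assay with Micrococcus luteus seeded in Antibiotic Media 1, reading zone sizes, and were calculated from a standard curve for the appropriate compound. Each value is the average of five mice per time point, in μg/mL.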

Rattus norvegicus [1] = species on record: Rattus norvegicus; experiment: Fluid concentration in liver tissue was determined in rats at 6 hr; format: functional
Procedure, shortened: (§1)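 Rats dosed by gavage at 20 mg/kg; lung, liver, kidney, urine and serum sampled at 0.5, 1, 2, 4 and 6 h after dosing. Antibiotic measured by microbiological assay with Micrococcus luteus seeded in Antibiotic Medium 1. Zone sizes were read against the standard curve for the same compound. Each value is the average of three rats per time point.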

Rattus norvegicus [2] = species on record: Rattus norvegicus; experiment: Fluid concentration in serum was determined in rats at 4 hr; format: functional; procedure, shortened: as §1
Rattus norvegicus [3] = species on record: Rattus norvegicus
Rattus norvegicus [4] = species on record: Rattus norvegicus; experiment: Fluid concentration in liver tissue was determined in rats at 4 hr; format: functional; procedure, shortened: as §1
Rattus norvegicus [5] = species on record: Rattus norvegicus; experiment: Fluid concentration in serum was determined in rats at 6 hr; format: functional; procedure, shortened: as §1
Rattus norvegicus [6] = species on record: Rattus norvegicus; experiment: Fluid concentration in kidney tissue was determined in rats at 2 h; format: functional
Procedure, shortened: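 Rats were gavaged at 20 mg/kg and tissues sampled 0.5–6 h after dosing. Drug was assayed microbiologically with Micrococcus luteus seeded in Antibiotic Media 1. Zone sizes were read against each compound's own standard curve. Values are the mean of three rats per time point, in μg/g.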

| Compound | Plasma concentration (Mus musculus) | Activity (Rattus norvegicus [1]) | Activity (Rattus norvegicus [2]) | Plasma concentration (Rattus norvegicus [3]) | Activity (Rattus norvegicus [4]) | Activity (Rattus norvegicus [5]) | Activity (Rattus norvegicus [6]) |
| --- | --- | --- | --- | --- | --- | --- | --- |
| CC[C@H]1OC(=O)[C@H](C)[C@@H](O[C@H]2C[C@@](C)(OC)[C@@H](O)[C@H](C)O2)[C@H](C)[C@@H](O[C@@H]2O[C@H](C)C[C@H](N(C)C)[C@H]2O)[C@](C)(O)C[C@@H](C)C(=O)[C@H](C)[C@@H](O)[C@]1(C)O [ERYTHROMYCIN] | 0 µg/mL | 0 µg/mL | 0 µg/mL | 1.21 µg/mL | 0 µg/mL | 0 µg/mL | – |
| CCCN[C@@H]1[C@H](C)[C@@H](O)[C@](C)(O)[C@@H](CC)OC(=O)[C@H](C)[C@@H](OC2CC(C)(OC)C(O)C(C)O2)[C@H](C)[C@@H](OC2OC(C)CC(N(C)C)C2O)[C@](C)(O)C[C@H]1C (some centres not stated) | – | – | – | – | – | – | 3.25 µg/mL |
